PP1 inh – PP1-alpha phosphatase inhibitors, primary screen, counter-screen for PP5 inhibitor project, biochemical, fluorescence, OMFP substrate, single point. inhibition, % at 6.7 µM. Serine/threonine-protein phosphatase PP1-alpha catalytic subunit (Homo sapiens), P62136. purified PP1alpha. 320,000 compounds, 0.9% hits;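 active means inhibition above the mean inhibition of all tested compounds plus 3 SD, computed separately for each screening campaign, cut at about 15% in these data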
Target sequence (P62136 whole entry, looked up): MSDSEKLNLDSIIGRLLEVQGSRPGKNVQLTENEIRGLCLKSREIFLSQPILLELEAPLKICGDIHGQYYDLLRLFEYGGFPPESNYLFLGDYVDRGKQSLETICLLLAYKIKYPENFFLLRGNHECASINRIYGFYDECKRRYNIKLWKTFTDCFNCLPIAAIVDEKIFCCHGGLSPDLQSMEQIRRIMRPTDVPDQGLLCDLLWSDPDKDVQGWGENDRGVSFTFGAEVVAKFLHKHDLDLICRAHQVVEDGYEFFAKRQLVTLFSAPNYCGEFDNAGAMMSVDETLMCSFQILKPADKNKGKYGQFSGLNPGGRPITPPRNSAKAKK
Apaf-1 inh – inhibitors of human Apaf-1 apoptosome, primary screen, biochemical, DEVD-Rh110 fluorescence, uHTS | Apoptotic protease-activating factor 1 (Homo sapiens), O14727 | reconstituted apoptosome caspase-3 activity | inhibition, % at 20 µM | 330,000 compounds, 0.71% hits | AID 489030, 2010; active means inhibition of at least 40% at 20 µM;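 further: plate controls were DMSO wells for no effect and DEVD-CHO caspase inhibitor wells for full effect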
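Material: biochemical Apaf-1 apoptosome reconstitution. Medium: Hepes buffer, pH 7.5. Also added: cytochrome c activation, bis-DEVD rhodamine 110 substrate. Timing: 30 min compound preincubation, 50 min activation, room temperature. Measured by: rhodamine 110 fluorescence at Ex 480/Em 540 nm.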
PP5 inh – PP5 phosphatase inhibitors, primary screen, biochemical, fluorescence | Serine/threonine-protein phosphatase 5 (Homo sapiens), P53041 | purified PP5c, OMFP substrate fluorescence | inhibition, % at 6.7 µM | 320,000 compounds, 0.18% hits | AID 1987, 2009;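 active means inhibition above the campaign's mean inhibition across all tested compounds plus 3 SD, cut at about 9.5% in these data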;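 further: 0% = DMSO only and 100% = 100 µM cantharidin control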
GSTO1 counter – inhibitors of recombinant GSTO1, primary screen, counter-screen for RBBP9 inhibitor project, biochemical, fluorescence polarization; Glutathione S-transferase omega-1 (Homo sapiens), P78417; activity-based probe fluorescence polarization; inhibition, % at 5.96 µM; 300,000 compounds, 1.1% hits;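 active means inhibition above the campaign mean inhibition plus 3 SD, cut at about 35% in these data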;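 further: 0% = GSTO1-1 with DMSO and 100% = wells lacking GSTO1-1 enzyme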
TDP2 inh – human TDP2 enzyme inhibitors, primary screen, biochemical, epi absorbance, recombinant enzyme | 370,000 compounds, 0.34% hits | inhibition, % at 12.8 µM | T5PNP hydrolysis, p-nitrophenol absorbance 415 nm | Tyrosyl-DNA phosphodiesterase 2 (Homo sapiens), O95551 | AID 720702, 2013;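 active means inhibition above the mean of all tested compounds plus 3 SD, set per campaign, cut at about 25% in these data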;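 further: 0% = DMSO with enzyme and 100% = buffer with substrate but no TDP2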
Target sequence (O95551 whole entry, looked up): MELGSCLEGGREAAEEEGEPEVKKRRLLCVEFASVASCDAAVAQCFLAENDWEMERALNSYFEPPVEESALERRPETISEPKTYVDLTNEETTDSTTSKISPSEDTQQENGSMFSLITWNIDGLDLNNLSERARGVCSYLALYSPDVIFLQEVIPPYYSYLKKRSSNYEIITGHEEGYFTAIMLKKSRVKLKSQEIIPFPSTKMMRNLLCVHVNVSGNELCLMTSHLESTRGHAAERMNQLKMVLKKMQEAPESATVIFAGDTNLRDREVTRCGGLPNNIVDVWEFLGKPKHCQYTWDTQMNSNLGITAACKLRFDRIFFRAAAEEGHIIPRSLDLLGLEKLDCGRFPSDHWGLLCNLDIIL
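Assay system: recombinant human TDP2 / Reagent: T5PNP substrate at 5 mM, a TopII-DNA adduct mimic / Measured by: epi absorbance from released p-nitrophenol / Evaluation: % inhibition relative to enzyme-containing and enzyme-free wells / Control set: enzyme-free and DMSO wells / Replicates: each compound tested once, singlicate / Schedule: enzyme reaction with compound for 2 h at 37 °C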
PP1 inh confirm – PP1 phosphatase inhibitors, confirmation, biochemical, fluorescence, OMFP substrate, triplicate | shares compounds with PP1 inh | purified PP1alpha | inhibition, % at 6.7 µM | 1,900 compounds, 52% hits;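 active means mean PP1 inhibition above a set limit taken from the earlier primary screen, cut at about 15% in these data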
PP5 counter – PP5 phosphatase inhibition by PP1 hits, confirmation, counter-screen for PP1 inhibitor project, biochemical, fluorescence, triplicate; AID 2360, 2010; shares compounds with PP1 inh; purified PP5c, OMFP fluorescence; 1,900 compounds, 4% hits; inhibition, % at 6.7 µM;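 active means mean PP5 inhibition over triplicate wells above about 9.5% taken from the earlier PP1 screen, limit read from the data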
Apaf-1 inh conf2 – Apaf-1 inhibitors, single-dose retest, confirmation, biochemical, fluorescence, DEVD-Rh110, 20 µM | shares compounds with Apaf-1 inh | reconstituted apoptosome, caspase-3 DEVD-Rh110 fluorescence | inhibition, % at 20 µM | 1,800 compounds, 25% hits | AID 504614, 2011;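 active means mean inhibition of at least 40% at 20 µM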;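 further: plate controls were DMSO wells for no effect and DEVD-CHO caspase inhibitor control wells for full effect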
Rh110 interf inh – Rh110 fluorescence interference by putative Apaf-1 inhibitors, confirmation, artefact control for Apaf-1 inhibitor project, biochemical, 20 µM. shares compounds with Apaf-1 inh. quenched caspase reaction. activation (fluorescence interference), % at 20 µM. 1,800 tested, under 10 active. AID 504615, 2011;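 active means signal rise of 40% or more at 20 µM, treated as a fluorescence artifact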
Apaf1 inh interf – fluorescence interference of Apaf-1 inhibitor hits, dose response, artefact control for Apaf-1 inhibitor project | shares compounds with Apaf-1 inh | fluorescence interference counterscreen, Apaf-1 assay format | IC50, µM | 460 tested, under 10 active | AID 588538, 2011; call rule not given here
An asterisk follows results filed as active; · = not tested or not shown. Hits are enriched below; roughly 2.1% of the tested compounds scored in any of these assays.

SMILES	PP1 inh	Apaf-1 inh	PP5 inh	GSTO1 counter	TDP2 inh	PP1 inh confirm	PP5 counter	others
Cc1ccc(-n2nc3ccc(NC(=O)/C=C/c4ccco4)cc3n2)cc1	19*	30	0	-29	-3	9	-2
O=C(COc1ccc([N+](=O)[O-])cc1)Nc1nc(-c2ccccn2)cs1	41*	-2	1	5	4	37*	0
CCC(=O)NC(c1cccs1)c1cc(Cl)c2cccnc2c1O (centres undefined)	12	6	1	-12	-11	·	·
O=c1[nH]c(C2CCN(S(=O)(=O)c3ccc(C(F)(F)F)cc3)CC2)nc2c1nnn2Cc1ccc(F)cc1	19*	41*	6	-9	14	5	5	Apaf-1 inh conf2=30;Rh110 interf inh=-10
CCCCCCCCCCCCCCCC[n+]1ccc(/C=N/O)cc1	54*	80*	8	3	-12	32*	15*	Apaf-1 inh conf2=58*;Rh110 interf inh=17;Apaf1 inh interf=>100
N#C/C(=C/c1cn(-c2ccccc2)nc1-c1cccc(OCc2ccc(F)cc2)c1)C(=O)NCCCn1ccnc1	22*	44*	5	-15	2	8	-3	Apaf-1 inh conf2=26;Rh110 interf inh=9
O=c1ccn(C2CC(O)C(COC(c3ccccc3)(c3ccccc3)c3ccccc3)O2)c(=O)[nH]1 (centres undefined)	·	·	·	·	4	·	·
Cc1cccc(N2CCN(S(=O)(=O)c3ccc4c(c3)CC(=O)N4C)CC2)c1C	18*	22	1	2	11	8	3
COc1cccc(NC(=O)C2CCCN2C(=O)Nc2ccc(Cl)cc2)c1 (centres undefined)	·	·	·	·	13	·	·
C#CCOCCOCCOCCNc1nc(N2CCN(C(=O)CCCCCCCCCCNC(=O)[C@@H](CCC(=O)O)n3cc(CCCCCN)nn3)CC2)nc(N2CCN(C(=O)CCCCCCCCCCNC(=O)[C@H](CCCCN)n3cc(C[C@@H](C)CC)nn3)CC2)n1	18*	72*	1	3	·	11	2	Apaf-1 inh conf2=50*;Rh110 interf inh=7;Apaf1 inh interf=>100
COC(=O)[C@]12C[C@H](CC(=O)NCC34CC5CC(CC(C5)C3)C4)C(=O)N(CCc3ccc(OC)c(OC)c3)C1=C[C@H](COCc1ccccc1)O[C@@H]2C	·	·	·	·	-6	·	·
CC1CCCN(S(=O)(=O)c2ccc(NC(=O)Cn3nnc(-c4ccccc4F)n3)cc2)C1 (centres undefined)	2	-6	7	-30	-6	·	·
CCOC(=O)C1=C(c2ccccc2)NC(N)=NC1c1ccc(OCc2ccc(Cl)cc2)c(OC)c1 (centres undefined)	25*	58*	5	-4	-12	29*	0	Apaf-1 inh conf2=64*;Rh110 interf inh=6;Apaf1 inh interf=>100
Clc1cc(Cl)cc(CN2CCN(c3ncc(Cc4ccccc4)cn3)CC2)c1	·	·	·	·	-5	·	·
C[C@H]1COc2c(N3CCN(C)CC3)c(F)cc3c(=O)c(C(=O)O)cn1c23	0	-2	3	-2	-2	·	·
O=C(NCCc1ccccc1)OCc1cn(-c2ccc(F)cc2)nn1	·	·	·	·	6	·	·
CCOC(=O)[C@]12CCCCC/C=C\1N(CCc1ccc(Cl)cc1)C(=O)[C@H]2CC(=O)NCC1CCCCC1	·	·	·	·	-14	·	·
COc1ccc(C2=NN(c3ccccc3)C(c3cn(CCC(=O)O)nc3-c3ccccc3)C2)cc1 (centres undefined)	24*	21	2	-3	9	10	3
CCOc1cc(/C=C2/SC(=S)N(Cc3ccccc3)C2=O)ccc1O	4	7	-2	-116	1	·	·
COc1cc(/C=N/Nc2nc(Nc3ccccc3)nc(-n3nc(C)cc3C)n2)cc(OC)c1OC	24*	2	6	3	-15	34*	3
CCCCCCCCCCCCCCCC[n+]1ccc(C(N)=O)cc1	41*	73*	5	9	0	25*	0	Apaf-1 inh conf2=53*;Rh110 interf inh=8;Apaf1 inh interf=>100
Cc1ccccc1OCC(=O)Nc1ccc(N2CCOCC2)cc1N1CCOCC1	-6	4	1	·	-2	·	·
NC(=O)N/N=C/c1cccc(OCc2ccc(F)cc2)c1	-1	-3	1	2	-7	·	·
C=CCN1[C@H](C)COc2cccc(N3CCSCC3)c2S1(=O)=O	·	·	·	·	5	·	·
CCC(C)(C)c1ccc(OCCCC[n+]2ccc(C)cc2)c(C(C)(C)CC)c1	21*	48*	2	3	1	-6	0	Apaf-1 inh conf2=29;Rh110 interf inh=20
SMILES	PP1 inh	Apaf-1 inh	PP5 inh	GSTO1 counter	TDP2 inh	PP1 inh confirm	PP5 counter	others
C#CCOCCOCCOCCNc1nc(N2CCN(C(=O)CCCCCCCCCCNC(=O)Cn3cc(C[C@@H](C)O)nn3)CC2)nc(N2CCN(C(=O)CCCCCCCCCCNC(=O)[C@@H]([C@H](C)O)n3cc(C)nn3)CC2)n1	3	27	2	2	·	·	·
Cc1cc(C(C)(C)CC(C)(C)C)ccc1OCCOCC[N+](C)(C)Cc1ccccc1	30*	86*	5	6	-14	7	3	Apaf-1 inh conf2=59*;Rh110 interf inh=15;Apaf1 inh interf=>100
COc1ccc(S[C@]2(C(=O)N3CCCC3)CC(=O)N(C(=O)C3CC3)[C@@H]2c2ccc(OC)cc2)cc1	·	·	·	·	-7	·	·
Cc1cc2nc(-c3ccc(SCC(=O)Nc4ccc(S(=O)(=O)N5CCCC5)cc4)nc3)[nH]c2cc1C	35*	4	1	-23	-14	34*	-2
COC(=O)C[C@@H]1CC[C@H]2[C@@H](COc3ccc(NC(=O)c4cc(C)on4)cc3C(=O)N2C)O1	·	·	·	·	3	·	·
COc1ccc(-c2ccnc3nc(-n4cccc4)nn23)cc1	19*	-7	0	-10	0	19*	-5
Cc1cc(C)cc(NC(=O)/C(C#N)=C/c2cn(CC(=O)NCc3ccco3)c3ccccc23)c1	4	2	0	-6	10	·	·
CCOC(=O)C(CNc1ccc(O)cc1)NC(=O)c1ccccc1 (centres undefined)	·	·	·	·	13	·	·
CC(C)NC(=S)N=Nc1c(O)[nH]c2ccc([N+](=O)[O-])cc12	7	-17	2	33	-10	·	·
COc1ccc(NC(=O)c2cc(-c3ccncc3)nc3ccc(Br)cc23)cc1OC	18*	45*	1	7	-1	24*	0	Apaf-1 inh conf2=12;Rh110 interf inh=8

Source: PubChem
